According to ChEMBL document CHEMBL3044661, “Antifungal clerodane diterpenes from Macaranga monandra (L) Muell. et Arg. (Euphorbiaceae)” (J Agric Food Chem, 2003):
The source made the active and inactive calls. No cut-off for these calls is given here.

Experiments:
Colletotrichum acutatum [1] = assay: Growth stimulation of Colletotrichum acutatum at low concentration by microtiter assay; type: organism-based; conditions: in vivo
In short: (§1)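 96-well broth microassay. Conidia came from 7–10-day PDA cultures, were filtered through miracloth and set photometrically (625 nm %T curve) to 1.0×10^6 conidia/mL. Final doses were 0.3, 3.0 and 30.0 µM, in duplicate. Plates ran at 24 ± 1 °C with a 12-h photoperiod. A620 was read at 48 and 72 h. Percent inhibition (n = 4) was taken relative to untreated growth controls (n = 32). Split-plot design, replicated twice in time.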

[2] = system: Colletotrichum gloeosporioides; assay: Growth stimulation of Colletotrichum gloeosporioides at low concentration by microtiter assay; type: organism-based; conditions: in vivo; in short: as §1
Fusarium oxysporum = assay: Growth inhibition of Fusarium oxysporum at < / = 30 uM after 48 to 72 hr by microtiter assay; type: functional, organism-based; in short: as §1
[3] = system: Colletotrichum gloeosporioides; assay: Growth inhibition of Colletotrichum gloeosporioides at < / = 30 uM after 48 to 72 hr by microtiter assay; type: functional, organism-based; in short: as §1
Colletotrichum fragariae [4] = assay: Growth inhibition of Colletotrichum fragariae at < / = 30 uM after 72 hr by microtiter assay; type: functional, organism-based; in short: as §1
Botrytis cinerea = assay: Growth inhibition of Botryotinia fuckeliana at 30 uM after 48 hr by microtiter assay; type: functional; conditions: read-out: GI; in short: as §1
Colletotrichum acutatum [5] = assay: Growth inhibition of Colletotrichum acutatum at < / = 30 uM after 48 to 72 hr by microtiter assay; type: functional, organism-based; in short: as §1
Diaporthe ampelina = assay: Growth inhibition of Diaporthe ampelina at 30 uM after 120 hr by microtiter assay; type: functional; conditions: read-out: GI
In short: (§2)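 96-well broth microassay against Phomopsis viticola or P. obscurans. Conidial inoculum was filtered and photometrically set to 1.0×10^6 conidia/mL. Final doses were 0.3, 3.0 and 30.0 µM, in duplicate. Incubation was at 24 ± 1 °C with a 12-h photoperiod, and A620 was recorded at 120 h. Mean percent inhibition (n = 4) was taken against untreated positive controls (n = 32). Split-plot design, replicated twice in time.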

Phomopsis obscurans [6] = assay: Growth inhibition of Phomopsis obscurans at 30 uM after 120 hr by microtiter assay; type: functional; conditions: Paraphomopsis obscurans, read-out: GI; in short: as §2
[7] = system: Colletotrichum gloeosporioides; assay: Antifungal activity against Colletotrichum gloeosporioides assessed as zone of inhibition at 100 ug/ml after 4 days by TLC bioautographic analysis; type: functional; conditions: 96 h, read-out: IZ
In short: (§3)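 TLC bioautography on silica gel GF plates with fluorescent indicator. Compounds were spotted in a dose series at final 3.12–100 µg/mL. Plates were sprayed three times with conidia at final 3.0×10^5 conidia/mL in potato-dextrose broth with 0.1% Tween-80, then held in a moisture chamber at 24 ± 1 °C with a 12-h photoperiod. Inhibition zones (mm) were read at 4 d and reported as mean ± SD.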

Colletotrichum fragariae [8] = assay: Antifungal activity against Colletotrichum fragariae assessed as zone of inhibition at 50 ug/ml after 4 days by TLC bioautographic analysis; type: functional; conditions: 96 h, read-out: IZ; in short: as §3
Colletotrichum fragariae [9] = assay: Antifungal activity against Colletotrichum fragariae assessed as zone of inhibition at 25 ug/ml after 4 days by TLC bioautographic analysis; type: functional; conditions: 96 h, read-out: IZ; in short: as §3
Colletotrichum fragariae [10] = assay: Antifungal activity against Colletotrichum fragariae assessed as zone of inhibition at 100 ug/ml after 4 days by TLC bioautographic analysis; type: functional; conditions: 96 h, read-out: IZ; in short: as §3
Phomopsis obscurans [11] = assay: Growth stimulation of Phomopsis obscurans at low concentration by microtiter assay; type: organism-based; conditions: paraphomopsis obscurans, in vivo; in short: as §2

Activity (Colletotrichum acutatum [1])	Activity [2]	Activity (Phomopsis obscurans [11])	SMILES	growth inhibition (GI) (Fusarium oxysporum)	growth inhibition (GI) [3]	growth inhibition (GI) (Colletotrichum fragariae [4])	inhibition of growth at 30 µM (Botrytis cinerea)	growth inhibition (GI) (Colletotrichum acutatum [5])	inhibition of growth at 30 µM (Diaporthe ampelina)	inhibition of growth at 30 µM (Phomopsis obscurans [6])	zone of inhibition at 100 µg/mL [7]	zone of inhibition at 50 µg/mL (Colletotrichum fragariae [8])	zone of inhibition at 25 µg/mL (Colletotrichum fragariae [9])	zone of inhibition at 100 µg/mL (Colletotrichum fragariae [10])
Dose-dependent effect and tde	Dose-dependent effect and tde	Dose-dependent effect and tde	CC1=CC(=O)C[C@@H]2[C@@](C)(CC/C(C)=C/C(=O)O)[C@H](C)CC[C@@]12C [2-OXO-KOLAVENIC ACID]	inactive	inactive	inactive	23%	inactive	46%	8%	0 mm	8 mm	6 mm	8 mm
Dose-dependent effect and tde	Dose-dependent effect and tde	Dose-dependent effect and tde	CC1=CCC[C@@H]2[C@@](C)(CC/C(C)=C/C(=O)O)[C@H](C)CC[C@@]12C [KOLAVENIC ACID]	inactive	inactive	inactive	23%	inactive	50%	26%	9.5 mm	8.5 mm	5 mm	9 mm
